In brackets after ≈: the same amount, converted by molar mass. Activity calls are given as the source filed them. The calls are words filed in the database; no cut-off is given here.

For experiment [1], the system named is Mycobacterium tuberculosis. Description: Antitubercular activity against Mycobacterium tuberculosis H37Rv. It is filed as functional. Summed up: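 Broth microdilution against M. tuberculosis H37Rv; MIC read by visual inspection of growth.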
The subject of another experiment is Staphylococcus aureus. Description: Antimicrobial activity against Staphylococcus aureus. In kind it is functional, organism-based.
A further experiment deals with Streptococcus pneumoniae. Description: Antimicrobial activity against Streptococcus pneumoniae. It is filed as functional, organism-based.
The subject of another experiment is Escherichia coli. Description: Antimicrobial activity against Escherichia coli. In kind it is functional, organism-based.

With `CCOC(=O)C1=NOC(c2ccc(N3CCN(Cc4ccccc4)CC3)cc2)C1` (stereo not given), the minimum inhibitory concentration (MIC) (in general, the lowest concentration that inhibits growth of the organism) in experiment [1] was 1.56 mg/L (≈ 3.96 µM). For the same compound, the outcome in the experiment with Staphylococcus aureus, with Streptococcus pneumoniae and with Escherichia coli was inactive.
As for `CCOC(=O)C1=NOC(c2ccc(N3CCN(C(=O)OCC)CC3)cc2)C1` (stereo not given), in experiment [1], the MIC is 1.56 mg/L (≈ 4.16 µM). For the same compound, the result with Staphylococcus aureus, in the experiment with Streptococcus pneumoniae and in the experiment on Escherichia coli was inactive.
Regarding `CCOC(=O)C1=NOC(c2ccc(N3CCNCC3)cc2)C1` (stereo not given), the minimal inhibitory concentration (MIC) in experiment [1] is 50 mg/L (≈ 165 µM). The outcome with Staphylococcus aureus, in the experiment with Streptococcus pneumoniae and in the experiment on Escherichia coli was inactive.
`NC(=O)C1=NOC(c2ccc(N3CCN(Cc4ccccc4)CC3)cc2)C1` (stereo not given) registered an MIC in experiment [1] of 200 mg/L (≈ 549 µM). For the same compound, the result in the experiment with Staphylococcus aureus, in the experiment with Streptococcus pneumoniae and in the experiment with Escherichia coli was inactive.
`Cc1nnc(C2=NOC(c3ccc(N4CCN(Cc5ccccc5)CC4)cc3)C2)o1` (stereo not given) had an MIC in experiment [1] of 200 mg/L (≈ 496 µM). The result in the experiment with Staphylococcus aureus, in the experiment on Streptococcus pneumoniae and in the experiment on Escherichia coli was inactive.
Compound `O=C([O-])C1=NOC(c2ccc(N3CCN(Cc4ccccc4)CC3)cc2)C1.[Li+]` (stereo not given) came in with a minimum inhibitory concentration (MIC) in experiment [1] of 100 mg/L.
Regarding `CCOC(=O)C1=NOC(c2ccc(-c3ccco3)cc2)C1` (stereo not given), inhibition of growth in experiment [1] (MIC) required 3.25 mg/L (≈ 11.4 µM). Moreover, the outcome in the experiment with Staphylococcus aureus, in the experiment on Streptococcus pneumoniae and in the experiment with Escherichia coli was inactive.
For `OCC1=NOC(c2ccc(N3CCOCC3)cc2)C1` (stereo not given), the MIC in experiment [1] was greater than 200 mg/L. Further, the result with Staphylococcus aureus, in the experiment on Streptococcus pneumoniae and with Escherichia coli was inactive.
Take `CCOC(=O)C1=NOC(c2ccc(-c3ccc(OC)c(F)c3)cc2)C1` (stereo not given): the minimum inhibitory concentration (MIC) in experiment [1] came to 3.12 mg/L (≈ 9.1 µM). Besides, the result in the experiment on Staphylococcus aureus, in the experiment on Streptococcus pneumoniae and in the experiment on Escherichia coli was inactive.
Compound `CCOC(=O)C1=NOC(c2ccc(-c3ccc(C=O)cc3)cc2)C1` (stereo not given) came in with an MIC in experiment [1] of 6.25 mg/L (≈ 19.3 µM). Also, the result with Staphylococcus aureus, in the experiment on Streptococcus pneumoniae and in the experiment on Escherichia coli was inactive.
For the compound `CCCCCCNC(=O)N1CCN(c2ccc(C3CC(C(=O)OCC)=NO3)cc2)CC1` (stereo not given), the minimum inhibitory concentration (MIC) in experiment [1] was found to be 0.4 mg/L (≈ 0.929 µM). The result in the experiment with Staphylococcus aureus, with Streptococcus pneumoniae and in the experiment on Escherichia coli was inactive.
For the compound `CCCCCCNC(=O)N1CCN(c2ccc(C3CC(C(=O)O)=NO3)cc2)CC1` (stereo not given), the MIC in experiment [1] was greater than 200 mg/L. In addition, the result with Staphylococcus aureus, in the experiment on Streptococcus pneumoniae and in the experiment with Escherichia coli was inactive.
For `CC(=O)NCC1=NOC(c2ccc(N3CCOCC3)cc2)C1` (stereo not given), the MIC in experiment [1] was greater than 200 mg/L. Besides, the outcome in the experiment on Staphylococcus aureus, in the experiment with Streptococcus pneumoniae and in the experiment on Escherichia coli was inactive.
In turn, `[N-]=[N+]=NCC1=NOC(c2ccc(N3CCOCC3)cc2)C1` (stereo not given) showed an MIC in experiment [1] of 200 mg/L (≈ 696 µM). Also, the result in the experiment with Staphylococcus aureus, in the experiment on Streptococcus pneumoniae and in the experiment with Escherichia coli was inactive.
Take `NCC1=NOC(c2ccc(N3CCOCC3)cc2)C1` (stereo not given): the minimum inhibitory concentration (MIC) in experiment [1] was greater than 200 mg/L. For the same compound, the result in the experiment with Staphylococcus aureus, with Streptococcus pneumoniae and in the experiment with Escherichia coli was inactive.
In experiment [1], `CC(C)COC(=O)N1CCN(c2ccc(C3CC(C(=O)O)=NO3)cc2)CC1` (stereo not given) gave an MIC greater than 200 mg/L. Also, the result in the experiment on Staphylococcus aureus, in the experiment on Streptococcus pneumoniae and with Escherichia coli was inactive.
`O=C(O)C1=NOC(c2ccc(N3CCN(Cc4ccccc4)CC3)cc2)C1` (stereo not given) [listing 1 of 2 here] returned a minimum inhibitory concentration (MIC) in experiment [1] greater than 200 mg/L.
`O=C(O)C1=NOC(c2ccc(N3CCN(Cc4ccccc4)CC3)cc2)C1` (stereo not given) [listing 2 of 2 here]: the outcome in the experiment with Staphylococcus aureus, in the experiment on Streptococcus pneumoniae and with Escherichia coli was inactive.

These data come from ChEMBL document CHEMBL1153861, “Synthesis, optimization and structure-activity relationships of 3,5-disubstituted isoxazolines as new anti-tuberculosis agents” (2009).
